Laboratory results published in ChEMBL document CHEMBL5058577, “EUbOPEN Chemogenomics Library 2 (Multiplex)” (2022).
Non-standard residues stand in square brackets, D forms with d. Residues, ends and D or L forms follow the SMILES beside them.

Test system: U2OS
Assay: Multiplex assay against U2OS
Assay type: toxicity, cell-based
Conditions: human
How it was run: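 On a CQ1 microscope at 37°C and 5% CO2, live cells were imaged after compound addition. They had been stained at seeding with Hoechst33342, BioTracker Green Microtubule Cytoskeleton Dye, MitoTracker Red and Annexin V Alexa Fluor 680. CellPathfinder machine-learning gating assigned cells to Hoechst high-intensity objects or normal cells, normal cells to healthy, pyknosed or fragmented nuclei, and pyknosed cells to mitotic or apoptotic. Tubulin, mitochondrial-mass and membrane-permeability phenotypes are per cents of healthy-nucleus cells.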

[1] = 12 h, 1 µM, compound concentration 1 uM, replicate 1
[2] = 12 h, 1 µM, compound concentration 1 uM, replicate 2
[3] = 12 h, 10 µM, compound concentration 10 uM, replicate 1
[4] = 12 h, 10 µM, compound concentration 10 uM, replicate 2
[5] = 24 h, 1 µM, compound concentration 1 uM, replicate 1
[6] = 24 h, 1 µM, compound concentration 1 uM, replicate 2
[7] = 24 h, 10 µM, compound concentration 10 uM, replicate 1
[8] = 24 h, 10 µM, compound concentration 10 uM, replicate 2
[9] = 48 h, 1 µM, compound concentration 1 uM, replicate 1
[10] = 48 h, 1 µM, compound concentration 1 uM, replicate 2
[11] = 48 h, 10 µM, compound concentration 10 uM, replicate 1
[12] = 48 h, 10 µM, compound concentration 10 uM, replicate 2

CC(C)C[C@@H]1NC(=O)[C@@H](C(C)C)NC(=O)[C@@H]2CCCN2C(=O)[C@@H](CC(=O)O)NC(=O)[C@@H](Cc2c[nH]c3ccccc23)NC1=O [BQ-123] (cyclo(L[dW][dD]P[dV]))
Population Apoptotic (%) [1]: 77%
Population Fragmented Nuclei (%) [1]: 20%
Population Healthy Nuclei (%) [1]: 69%
Population Hoechst High Intensity Objects (%) [1]: 0%
Population Membrane Permeable-Phenotype (%) [1]: 1%
Population Mitochondria Different-Phenotype (%) [1]: 1%
Population Mitotic Cells (%) [1]: 22%
Population Normal (%) [1]: 99%
Population Pyknosed Nuclei (%) [1]: 9%
Population Tubulin-Different-Phenotype (%) [1]: 0%
Total Cell Count [1]: 228
Population Apoptotic (%) [2]: 83%
Population Fragmented Nuclei (%) [2]: 19%
Population Healthy Nuclei (%) [2]: 75%
Population Hoechst High Intensity Objects (%) [2]: 2%
Population Membrane Permeable-Phenotype (%) [2]: 2%
Population Mitochondria Different-Phenotype (%) [2]: 0%
Population Mitotic Cells (%) [2]: 16%
Population Normal (%) [2]: 97%
Population Pyknosed Nuclei (%) [2]: 5%
Population Tubulin-Different-Phenotype (%) [2]: 8%
Total Cell Count [2]: 118
Population Apoptotic (%) [3]: 78%
Population Fragmented Nuclei (%) [3]: 29%
Population Healthy Nuclei (%) [3]: 65%
Population Hoechst High Intensity Objects (%) [3]: 2%
Population Membrane Permeable-Phenotype (%) [3]: 8%
Population Mitochondria Different-Phenotype (%) [3]: 1%
Population Mitotic Cells (%) [3]: 21%
Population Normal (%) [3]: 97%
Population Pyknosed Nuclei (%) [3]: 4%
Population Tubulin-Different-Phenotype (%) [3]: 3%
Total Cell Count [3]: 294
Population Apoptotic (%) [4]: 75%
Population Fragmented Nuclei (%) [4]: 25%
Population Healthy Nuclei (%) [4]: 70%
Population Membrane Permeable-Phenotype (%) [4]: 7%
Population Mitochondria Different-Phenotype (%) [4]: 4%
Population Mitotic Cells (%) [4]: 25%
Population Tubulin-Different-Phenotype (%) [4]: 2%
Total Cell Count [4]: 99
Population Apoptotic (%) [5]: 69%
Population Fragmented Nuclei (%) [5]: 16%
Population Healthy Nuclei (%) [5]: 75%
Population Hoechst High Intensity Objects (%) [5]: 0%
Population Membrane Permeable-Phenotype (%) [5]: 2%
Population Mitochondria Different-Phenotype (%) [5]: 1%
Population Mitotic Cells (%) [5]: 30%
Population Normal (%) [5]: 99%
Population Pyknosed Nuclei (%) [5]: 8%
Population Tubulin-Different-Phenotype (%) [5]: 1%
Total Cell Count [5]: 279
Population Apoptotic (%) [6]: 85%
Population Fragmented Nuclei (%) [6]: 11%
Population Healthy Nuclei (%) [6]: 77%
Population Membrane Permeable-Phenotype (%) [6]: 6%
Population Mitochondria Different-Phenotype (%) [6]: 0%
Population Mitotic Cells (%) [6]: 14%
Population Pyknosed Nuclei (%) [6]: 10%
Population Tubulin-Different-Phenotype (%) [6]: 3%
Total Cell Count [6]: 137
Population Apoptotic (%) [7]: 92%
Population Fragmented Nuclei (%) [7]: 24%
Population Healthy Nuclei (%) [7]: 67%
Population Hoechst High Intensity Objects (%) [7]: 2%
Population Membrane Permeable-Phenotype (%) [7]: 8%
Population Mitochondria Different-Phenotype (%) [7]: 2%
Population Mitotic Cells (%) [7]: 8%
Population Normal (%) [7]: 97%
Population Pyknosed Nuclei (%) [7]: 7%
Population Tubulin-Different-Phenotype (%) [7]: 4%
Total Cell Count [7]: 338
Population Apoptotic (%) [8]: 100%
Population Healthy Nuclei (%) [8]: 74%
Population Hoechst High Intensity Objects (%) [8]: 0%
Population Membrane Permeable-Phenotype (%) [8]: 6%
Population Mitochondria Different-Phenotype (%) [8]: 8%
Population Mitotic Cells (%) [8]: 0%
Population Normal (%) [8]: 99%
Population Pyknosed Nuclei (%) [8]: 1%
Total Cell Count [8]: 113
Population Apoptotic (%) [9]: 77%
Population Fragmented Nuclei (%) [9]: 14%
Population Healthy Nuclei (%) [9]: 79%
Population Hoechst High Intensity Objects (%) [9]: 1%
Population Membrane Permeable-Phenotype (%) [9]: 3%
Population Mitochondria Different-Phenotype (%) [9]: 1%
Population Mitotic Cells (%) [9]: 22%
Population Normal (%) [9]: 98%
Population Pyknosed Nuclei (%) [9]: 5%
Population Tubulin-Different-Phenotype (%) [9]: 3%
Total Cell Count [9]: 407
Population Apoptotic (%) [10]: 100%
Population Fragmented Nuclei (%) [10]: 18%
Population Healthy Nuclei (%) [10]: 70%
Population Mitochondria Different-Phenotype (%) [10]: 3%
Population Mitotic Cells (%) [10]: 0%
Population Pyknosed Nuclei (%) [10]: 10%
Population Tubulin-Different-Phenotype (%) [10]: 2%
Total Cell Count [10]: 226
Population Apoptotic (%) [11]: 94%
Population Fragmented Nuclei (%) [11]: 19%
Population Healthy Nuclei (%) [11]: 70%
Population Hoechst High Intensity Objects (%) [11]: 1%
Population Membrane Permeable-Phenotype (%) [11]: 5%
Population Mitochondria Different-Phenotype (%) [11]: 2%
Population Mitotic Cells (%) [11]: 5%
Population Normal (%) [11]: 98%
Population Pyknosed Nuclei (%) [11]: 9%
Population Tubulin-Different-Phenotype (%) [11]: 3%
Total Cell Count [11]: 435
Population Apoptotic (%) [12]: 81%
Population Fragmented Nuclei (%) [12]: 20%
Population Healthy Nuclei (%) [12]: 66%
Population Mitochondria Different-Phenotype (%) [12]: 6%
Population Mitotic Cells (%) [12]: 18%
Population Pyknosed Nuclei (%) [12]: 12%
Population Tubulin-Different-Phenotype (%) [12]: 2%
Total Cell Count [12]: 131
